Source: ChEMBL document CHEMBL4819017 (Eur J Med Chem, 2021)
pEC50, pIC50: −log10 of the molar value. “And” between values parts separate entries of the source, which are not always exact repeats. Equal entries are not always repeated. Values belong to the compound of their own block, whether it stands above or below them.

Legend:
[1] = biological target: Serine/threonine-protein kinase mTOR (Homo sapiens, UniProt P42345); assay: Inhibition of recombinant human GST tagged mTOR (1360 to 2549 residues) expressed in baculovirus expression system measured by LanthaScreen assay
How it was run: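 mTOR inhibition measured by LanthaScreen assay; IC50 values average two independent experiments.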

[2] = biological target: Voltage-gated inwardly rectifying potassium channel KCNH2 (Homo sapiens, UniProt Q12809); assay: Inhibition of human ERG by fluorescence polarization assay
Chain of Voltage-gated inwardly rectifying potassium channel KCNH2 (Q12809 whole entry): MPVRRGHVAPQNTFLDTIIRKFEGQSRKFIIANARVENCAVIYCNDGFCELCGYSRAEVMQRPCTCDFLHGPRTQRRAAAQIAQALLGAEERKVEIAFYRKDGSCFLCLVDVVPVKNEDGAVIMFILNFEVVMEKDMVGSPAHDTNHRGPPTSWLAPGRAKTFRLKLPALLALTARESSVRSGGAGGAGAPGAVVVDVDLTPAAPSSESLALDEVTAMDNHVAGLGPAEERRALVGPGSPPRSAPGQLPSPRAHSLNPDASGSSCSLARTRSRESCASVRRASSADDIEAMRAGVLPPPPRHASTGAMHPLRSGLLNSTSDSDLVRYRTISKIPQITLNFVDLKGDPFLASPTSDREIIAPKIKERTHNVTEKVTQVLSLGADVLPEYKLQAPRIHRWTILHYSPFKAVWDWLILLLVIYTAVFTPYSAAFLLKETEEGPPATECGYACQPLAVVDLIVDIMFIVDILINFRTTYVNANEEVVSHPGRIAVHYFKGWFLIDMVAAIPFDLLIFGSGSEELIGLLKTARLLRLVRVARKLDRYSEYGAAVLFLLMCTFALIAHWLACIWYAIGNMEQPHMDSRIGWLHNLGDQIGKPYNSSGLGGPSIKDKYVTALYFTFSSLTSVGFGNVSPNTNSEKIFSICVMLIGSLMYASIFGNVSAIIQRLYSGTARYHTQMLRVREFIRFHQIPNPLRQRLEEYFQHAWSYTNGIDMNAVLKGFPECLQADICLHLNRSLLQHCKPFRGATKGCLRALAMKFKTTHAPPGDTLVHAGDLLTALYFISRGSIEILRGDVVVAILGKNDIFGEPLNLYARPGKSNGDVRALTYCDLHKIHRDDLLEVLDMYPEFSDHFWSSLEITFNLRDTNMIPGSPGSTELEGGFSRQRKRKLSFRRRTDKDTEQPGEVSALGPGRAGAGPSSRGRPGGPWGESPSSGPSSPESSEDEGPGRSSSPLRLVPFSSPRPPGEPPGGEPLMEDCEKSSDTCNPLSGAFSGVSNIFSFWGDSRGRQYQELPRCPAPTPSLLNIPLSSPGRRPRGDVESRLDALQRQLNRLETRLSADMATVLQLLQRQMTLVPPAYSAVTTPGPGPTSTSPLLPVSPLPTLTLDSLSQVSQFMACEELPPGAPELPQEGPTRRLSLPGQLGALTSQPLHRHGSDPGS
How it was run: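 Predictor h-ERG membrane preparations (sonicated) incubated with test compound dilutions and fluorescent tracer (working 4X tracer at 4 nM) at room temperature for ≥1 h. Read-out by fluorescence polarization, ex 530/25, em 590/35.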

[3] = biological target: Phosphatidylinositol 4,5-bisphosphate 3-kinase catalytic subunit alpha isoform (Homo sapiens, UniProt P42336); assay: Inhibition of human full length p110alpha (1 to 1068 residues) expressed in baculovirus-infected Sf21 cells by ADP-Hunter Plus assay
Chain of Phosphatidylinositol 4,5-bisphosphate 3-kinase catalytic subunit alpha isoform (P42336 whole entry, the tested form may be a part, canonical isoform): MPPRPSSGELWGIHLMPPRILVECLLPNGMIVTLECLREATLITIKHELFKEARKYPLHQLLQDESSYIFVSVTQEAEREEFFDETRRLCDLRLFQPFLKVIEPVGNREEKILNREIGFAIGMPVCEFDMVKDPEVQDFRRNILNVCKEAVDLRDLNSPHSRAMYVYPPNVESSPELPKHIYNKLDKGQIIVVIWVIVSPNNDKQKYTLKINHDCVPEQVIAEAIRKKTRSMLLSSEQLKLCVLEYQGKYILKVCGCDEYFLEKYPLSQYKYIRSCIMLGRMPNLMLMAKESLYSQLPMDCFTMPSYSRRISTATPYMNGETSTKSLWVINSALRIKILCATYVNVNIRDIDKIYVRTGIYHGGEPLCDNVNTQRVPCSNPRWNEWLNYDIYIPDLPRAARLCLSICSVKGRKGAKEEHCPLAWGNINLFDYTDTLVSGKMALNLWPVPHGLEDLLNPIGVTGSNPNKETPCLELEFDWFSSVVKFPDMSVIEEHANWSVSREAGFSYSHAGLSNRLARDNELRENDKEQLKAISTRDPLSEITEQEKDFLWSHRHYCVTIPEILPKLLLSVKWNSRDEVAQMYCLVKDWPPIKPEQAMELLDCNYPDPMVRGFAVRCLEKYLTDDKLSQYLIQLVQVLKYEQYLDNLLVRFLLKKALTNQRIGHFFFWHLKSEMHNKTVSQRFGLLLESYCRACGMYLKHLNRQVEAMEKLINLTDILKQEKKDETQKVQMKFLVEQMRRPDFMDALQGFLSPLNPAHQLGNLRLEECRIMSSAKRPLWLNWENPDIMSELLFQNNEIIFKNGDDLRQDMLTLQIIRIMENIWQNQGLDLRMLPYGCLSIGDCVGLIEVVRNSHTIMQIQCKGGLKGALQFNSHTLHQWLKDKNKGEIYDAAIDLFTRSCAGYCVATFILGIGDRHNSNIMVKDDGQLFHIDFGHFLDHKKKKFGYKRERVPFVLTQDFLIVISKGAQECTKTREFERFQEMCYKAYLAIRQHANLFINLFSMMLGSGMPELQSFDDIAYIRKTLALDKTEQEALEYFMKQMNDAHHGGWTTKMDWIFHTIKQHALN

[4] = Metabolic stability in human liver microsomes assessed as parent compound remaining in presence of NADPH regenerating system at 0.5 uM measured after 15 mins by LC-MS/MS analysis; assay type: ADME, Microsome; conditions: read-out: Stabilty
How it was run: (§1)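 Human, mouse or rat liver microsomes at 0.5 mg/ml protein with compound at 0.5 µM and NADPH-regenerating system, 37 °C with shaking. Control wells contain 0.1 M potassium phosphate instead of the regenerating system. Reaction stopped with acetonitrile/0.1% formic acid, centrifuged, supernatant analyzed by LC-MS/MS. Result is percent parent compound remaining.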

[5] = Inhibition of PI3K/mTOR in human U2OS cells assessed as inhibition of AKT1 phosphorylation at Ser473 residue by C-ELISA; assay type: cell-based
How it was run: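 U2OS osteosarcoma cells grown in 0.1% FBS and serum-stimulated. Endogenous phospho-AKT1 Ser473 quantified by cell-based ELISA with chemiluminescent substrate. Signal plotted against inhibitor concentration and fitted to a sigmoid dose-response curve.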

[6] = biological target: Cytochrome P450 2D6 (Homo sapiens, UniProt P10635); assay: Inhibition of CYP2D6 (unknown origin) using Luciferin-ME-EG as substrate at 10 uM preincubated with enzyme and substrate for 5 mins followed by addition of NADPH regeneration system and measured after 60 mins by luminescence method; assay type: ADME
Chain of Cytochrome P450 2D6 (P10635 whole entry): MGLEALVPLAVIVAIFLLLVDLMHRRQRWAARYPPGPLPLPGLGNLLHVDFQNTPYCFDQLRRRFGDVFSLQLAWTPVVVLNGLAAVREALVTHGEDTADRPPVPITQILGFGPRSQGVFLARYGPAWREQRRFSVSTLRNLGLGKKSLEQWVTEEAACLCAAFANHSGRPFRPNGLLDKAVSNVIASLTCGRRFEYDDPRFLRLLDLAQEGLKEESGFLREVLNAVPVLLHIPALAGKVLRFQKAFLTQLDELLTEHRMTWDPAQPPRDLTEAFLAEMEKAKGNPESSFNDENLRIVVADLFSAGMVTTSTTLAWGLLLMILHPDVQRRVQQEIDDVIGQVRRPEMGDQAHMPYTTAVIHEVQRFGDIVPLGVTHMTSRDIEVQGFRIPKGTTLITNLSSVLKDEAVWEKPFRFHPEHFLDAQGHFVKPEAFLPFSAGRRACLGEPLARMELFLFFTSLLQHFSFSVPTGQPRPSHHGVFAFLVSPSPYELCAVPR
How it was run: (§2)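 P450-Glo luminescence assays with these substrates: Luciferin-ME (CYP1A2), Luciferin-PPXE (CYP3A4), Luciferin-H (CYP2C9), LuciferinH-EG (CYP2C19), Luciferin-ME-EG (CYP2D6). Compounds run in 1/3 serial dilutions from 10 µM in 0.5% DMSO with enzyme and substrate. After 5 min preincubation, NADPH regeneration reagent added; 60 min at 37 °C, then detection reagent for 30 min. Background subtracted.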

[7] = biological target: Cytochrome P450 3A4 (Homo sapiens, UniProt P08684); assay: Inhibition of CYP3A4 (unknown origin) using Luciferin-PPXE as substrate at 10 uM preincubated with enzyme and substrate for 5 mins followed by addition of NADPH regeneration system and measured after 60 mins by luminescence method; assay type: ADME; how it was run: as §2
Chain of Cytochrome P450 3A4 (P08684 whole entry): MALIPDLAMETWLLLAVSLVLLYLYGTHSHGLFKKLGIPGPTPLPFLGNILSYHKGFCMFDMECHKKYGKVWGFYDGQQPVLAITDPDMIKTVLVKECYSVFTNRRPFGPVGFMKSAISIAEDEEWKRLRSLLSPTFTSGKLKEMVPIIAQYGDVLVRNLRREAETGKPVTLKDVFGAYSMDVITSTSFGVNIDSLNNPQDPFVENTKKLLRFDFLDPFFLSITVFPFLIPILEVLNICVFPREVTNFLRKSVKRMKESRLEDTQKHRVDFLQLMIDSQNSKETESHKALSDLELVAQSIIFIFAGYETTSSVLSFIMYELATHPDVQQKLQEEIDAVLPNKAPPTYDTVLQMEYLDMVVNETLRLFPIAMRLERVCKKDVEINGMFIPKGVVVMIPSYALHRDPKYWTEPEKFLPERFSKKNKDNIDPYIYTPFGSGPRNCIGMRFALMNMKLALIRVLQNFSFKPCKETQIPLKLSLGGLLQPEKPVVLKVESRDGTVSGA

[8] = biological target: Cytochrome P450 2C19 (Homo sapiens, UniProt P33261); assay: Inhibition of CYP2C19 (unknown origin) using LuciferinH-EG as substrate at 10 uM preincubated with enzyme and substrate for 5 mins followed by addition of NADPH regeneration system and measured after 60 mins by luminescence method; assay type: ADME; how it was run: as §2
Chain of Cytochrome P450 2C19 (P33261 whole entry): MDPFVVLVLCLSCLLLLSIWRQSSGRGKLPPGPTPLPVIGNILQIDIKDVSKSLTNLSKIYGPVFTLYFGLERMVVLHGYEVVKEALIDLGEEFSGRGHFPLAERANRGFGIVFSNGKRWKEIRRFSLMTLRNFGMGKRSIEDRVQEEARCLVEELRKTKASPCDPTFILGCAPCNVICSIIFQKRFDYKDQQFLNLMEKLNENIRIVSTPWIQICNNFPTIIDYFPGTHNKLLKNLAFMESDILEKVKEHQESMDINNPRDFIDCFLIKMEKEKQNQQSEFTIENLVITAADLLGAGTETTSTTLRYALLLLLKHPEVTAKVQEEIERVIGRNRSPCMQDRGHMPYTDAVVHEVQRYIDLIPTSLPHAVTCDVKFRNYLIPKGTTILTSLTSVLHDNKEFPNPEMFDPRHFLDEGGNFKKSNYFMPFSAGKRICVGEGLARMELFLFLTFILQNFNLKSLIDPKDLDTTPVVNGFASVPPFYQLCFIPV

[9] = Metabolic stability in rat liver microsomes assessed as parent compound remaining in presence of NADPH regenerating system at 0.5 uM measured after 15 mins by LC-MS/MS analysis; assay type: ADME, Microsome; conditions: read-out: Stabilty; how it was run: as §1
[10] = biological target: Cytochrome P450 2C9 (Homo sapiens, UniProt P11712); assay: Inhibition of CYP2C9 (unknown origin) using Luciferin-H as substrate at 10 uM preincubated with enzyme and substrate for 5 mins followed by addition of NADPH regeneration system and measured after 60 mins by luminescence method; assay type: ADME; how it was run: as §2
Chain of Cytochrome P450 2C9 (P11712 whole entry): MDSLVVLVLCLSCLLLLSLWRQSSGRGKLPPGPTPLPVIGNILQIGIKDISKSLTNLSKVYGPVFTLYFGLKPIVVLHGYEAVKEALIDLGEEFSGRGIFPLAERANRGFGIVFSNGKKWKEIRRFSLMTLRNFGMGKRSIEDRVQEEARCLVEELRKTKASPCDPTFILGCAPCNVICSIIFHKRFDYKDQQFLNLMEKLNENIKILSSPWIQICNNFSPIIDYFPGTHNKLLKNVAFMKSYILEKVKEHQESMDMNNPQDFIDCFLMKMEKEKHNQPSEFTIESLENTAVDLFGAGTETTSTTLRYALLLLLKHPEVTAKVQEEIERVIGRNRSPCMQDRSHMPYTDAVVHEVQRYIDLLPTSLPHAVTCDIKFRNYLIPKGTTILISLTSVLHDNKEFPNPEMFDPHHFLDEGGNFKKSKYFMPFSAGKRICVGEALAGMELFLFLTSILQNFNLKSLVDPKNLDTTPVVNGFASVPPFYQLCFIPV

[11] = Metabolic stability in mouse liver microsomes assessed as parent compound remaining in presence of NADPH regenerating system at 0.5 uM measured after 15 mins by LC-MS/MS analysis; assay type: ADME, Microsome; conditions: read-out: Stabilty; how it was run: as §1
[12] = biological target: T1, Cytochrome P450 1A2 (Homo sapiens, UniProt P05177); assay: Inhibition of CYP1A2 (unknown origin) using Luciferin-ME as substrate at 10 uM preincubated with enzyme and substrate for 5 mins followed by addition of NADPH regeneration system and measured after 60 mins by luminescence method; assay type: ADME; how it was run: as §2
T1 sequence (P05177 whole entry): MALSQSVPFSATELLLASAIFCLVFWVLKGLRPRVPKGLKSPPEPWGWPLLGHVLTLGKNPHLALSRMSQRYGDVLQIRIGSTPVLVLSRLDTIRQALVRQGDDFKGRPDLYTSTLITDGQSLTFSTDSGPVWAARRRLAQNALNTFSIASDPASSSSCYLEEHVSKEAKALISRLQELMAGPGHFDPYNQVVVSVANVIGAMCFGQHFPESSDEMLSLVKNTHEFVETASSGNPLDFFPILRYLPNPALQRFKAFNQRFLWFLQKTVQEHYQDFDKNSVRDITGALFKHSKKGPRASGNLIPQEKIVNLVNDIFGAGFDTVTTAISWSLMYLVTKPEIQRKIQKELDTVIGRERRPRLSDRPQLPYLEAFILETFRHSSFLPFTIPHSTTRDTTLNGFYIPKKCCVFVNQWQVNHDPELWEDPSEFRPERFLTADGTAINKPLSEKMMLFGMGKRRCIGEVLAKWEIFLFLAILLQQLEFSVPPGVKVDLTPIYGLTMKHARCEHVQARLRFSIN

[13] = Oral bioavailability in BALB/c mouse at 10 mg/kg measured for 8 hrs; assay type: ADME, organism-based; conditions: in vivo
How it was run: (§3)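 BALB/c mice dosed I.V. or P.O. at the stated dose; plasma levels followed for 8 h. Parameters from noncompartmental analysis: AUC (h.ng/ml), T1/2 (h), Cl (L/h/Kg), Vd (L/Kg), Cmax (ng/ml), Tmax (h).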

[14] = Cmax in BALB/c mouse at 10 mg/kg, po measured for 8 hrs; assay type: ADME, organism-based; design: route oral, dose 10 mg/kg, time 8 hrs; conditions: in vivo; how it was run: as §3
[15] = Half life in BALB/c mouse at 5 mg/kg, iv measured for 8 hrs; assay type: ADME, organism-based; conditions: in vivo; how it was run: as §3
[16] = Tmax in BALB/c mouse at 10 mg/kg, po measured for 8 hrs; assay type: ADME, organism-based; conditions: in vivo
How it was run: (§4)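 Dosing in BALB-C mice intravenously or orally, with plasma sampled over 8 h. Parameters (AUC, T1/2, Cl, Vd, Cmax, Tmax) come from a noncompartmental model. Units: AUC h.ng/ml, Vd L/Kg, Cmax ng/ml, Tmax h.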

[17] = species: Homo sapiens; assay: Selectivity ratio of IC50 for recombinant human GST tagged mTOR (1360 to 2549 residues) expressed in baculovirus expression system to IC50 for human full length p110alpha (1 to 1068 residues) expressed in baculovirus-infected Sf21 cells
How it was run: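 mTOR activity measured by LanthaScreen assay. PI3K-α activity measured by ADP Hunter Plus (ADP accumulation, fluorescence ex 544/em 580 nm), normalized to no-compound control and fitted to a sigmoid dose-response curve. IC50s are the average of two independent experiments. Ratio is mTOR IC50 over PI3K-α IC50.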

[18] = Clearance in BALB/c mouse at 5 mg/kg, iv measured for 8 hrs; assay type: ADME, organism-based; conditions: in vivo; how it was run: as §3
[19] = AUC (infinity) in BALB/c mouse at 5 mg/kg, iv measured for 8 hrs; assay type: ADME, organism-based; design: route intravenous, dose 5 mg/kg, time 8 hrs; conditions: in vivo; how it was run: as §3
[20] = Plasma concentration in BALB/c mouse at 10 mg/kg, po measured for 8 hrs; assay type: ADME, organism-based; how it was run: as §4
[21] = Half life in BALB/c mouse at 10 mg/kg, po measured for 8 hrs; assay type: ADME, organism-based; conditions: in vivo; how it was run: as §3
[22] = Volume of distribution in BALB/c mouse at 5 mg/kg, iv measured for 8 hrs; assay type: ADME, organism-based; conditions: in vivo; how it was run: as §4
[23] = AUC(infinity) in BALB/c mouse at 10 mg/kg, po measured for 8 hrs; assay type: ADME, organism-based; design: route oral, time 8 hrs, dose 10 mg/kg; conditions: in vivo; how it was run: as §3

SMILES: COc1ncc2cc1NS(=O)(=O)c1cccc(c1)C(=O)N1CCc3ccc(cc3C1)-c1ccnc3ccc-2cc13
- pIC50 [1]: 6.60

SMILES: COc1ncc2cc1NS(=O)(=O)c1cccc(c1)C(=O)NCc1cccc(c1)-c1ncnc3ccc-2cc13
- remaining at 0.25 h, 0.5 µM [4]: 97%
- pEC50 [5]: 7.32
- pIC50 [6]: < 4.52
- pIC50 [7]: < 4.52
- pIC50 [8]: < 4.52
- pIC50 [2]: < 4.52
- remaining at 0.25 h, 0.5 µM [9]: 91%
- pIC50 [3]: 8.60
- pIC50 [10]: < 4.52
- remaining at 0.25 h, 0.5 µM [11]: 74%
- pIC50 [12]: < 4.52

SMILES: COc1ncc2cc1NS(=O)(=O)c1cccc(c1)C(=O)NCc1cncc(c1)-c1ncnc3sc-2cc13
- pIC50 [1]: 7.40

SMILES: COc1ncc2cc1NS(=O)(=O)c1cccc(c1)C(=O)NCC1CCN(CC1)c1ccnc3ccc-2cc13
- pIC50 [1]: 8.39

SMILES: COc1ncc2cc1NS(=O)(=O)c1cccc(c1)C(=O)NCc1cccc(c1)-c1ncnc3sc-2cc13
- pIC50 [1]: 8.33

SMILES: COc1ncc2cc1NS(=O)(=O)c1cccc(c1)C(=O)NCc1cncc(c1)Cc1cnc3sc-2nn13
- pIC50 [1]: 6.44
- Ratio IC50 [17]: 40.4
- pIC50 [2]: < 4.52
- pIC50 [3]: 8.05

Continued, in another order:

- pIC50 [1]: 6.91 and 7.14
- pIC50 [3]: 8.21
SMILES: COc1ncc2cc1NS(=O)(=O)c1cccc(c1)C(=O)NCc1cc(ccn1)-c1ccnc3ccc-2cc13
- pIC50 [2]: < 4.52

- pIC50 [1]: 7.68
SMILES: COc1ncc2cc1NS(=O)(=O)c1cccc(c1)C(=O)NCc1cccc(c1)-c1ccnc3ccc-2cc13

- pIC50 [1]: 7.63
SMILES: COc1ncc2cc1NS(=O)(=O)c1cccc(c1)C(=O)NCC1CCN(CC1)c1ncnc3ccc-2cc13

- bioavailability [13]: 40.6%
- remaining at 0.25 h, 0.5 µM [4]: 89%
- pEC50 [5]: 7.97
- Cmax [14]: 3390 ng/mL
- pIC50 [1]: 7.65
- half-life [15]: 34.2 min
- pIC50 [6]: < 4.52
- Tmax [16]: 15 min
- pIC50 [7]: < 4.52
- pIC50 [8]: < 4.52
- clearance [18]: 8.83 mL/min/kg
- AUC(0-inf) [19]: 9470 ng·h/mL
- concentration at 8 h [20]: 264 ng/mL
- half-life [21]: 167 min
- Vd [22]: 0.28 L/kg
- AUC(0-inf) [23]: 7680 ng·h/mL
- remaining at 0.25 h, 0.5 µM [9]: 97%
- pIC50 [3]: 9.10
- pIC50 [10]: 5.08
- remaining at 0.25 h, 0.5 µM [11]: 88%
- pIC50 [12]: < 4.52
SMILES: COc1ncc2cc1NS(=O)(=O)c1cc(c(F)cc1F)C(=O)NCc1cncc(c1)-c1ccnc3ccc-2cc13
- Ratio IC50 [17]: 27.8
- pIC50 [2]: < 4.52

- pIC50 [1]: 7.18
SMILES: COc1ncc2cc1NS(=O)(=O)c1cccc(c1)C(=O)NCCn1cc(cn1)-c1cnn3ccc-2nc13

- pIC50 [1]: 9.52
SMILES: COc1ncc2cc1NS(=O)(=O)c1cccc(c1)C(=O)NCc1cncc(c1)-c1ccnc3ccc-2cc13

- pIC50 [1]: 8.25
SMILES: COc1ncc2cc1NS(=O)(=O)c1cccc(c1)C(=O)NCCn1cc(cn1)-c1cnc3ccc-2nn13
